Published values collected from several papers.
Target: Serine/threonine-protein kinase Nek11 (NEK11, Homo sapiens, UniProt Q8NG66)
One construct used (Q8NG66 1-645): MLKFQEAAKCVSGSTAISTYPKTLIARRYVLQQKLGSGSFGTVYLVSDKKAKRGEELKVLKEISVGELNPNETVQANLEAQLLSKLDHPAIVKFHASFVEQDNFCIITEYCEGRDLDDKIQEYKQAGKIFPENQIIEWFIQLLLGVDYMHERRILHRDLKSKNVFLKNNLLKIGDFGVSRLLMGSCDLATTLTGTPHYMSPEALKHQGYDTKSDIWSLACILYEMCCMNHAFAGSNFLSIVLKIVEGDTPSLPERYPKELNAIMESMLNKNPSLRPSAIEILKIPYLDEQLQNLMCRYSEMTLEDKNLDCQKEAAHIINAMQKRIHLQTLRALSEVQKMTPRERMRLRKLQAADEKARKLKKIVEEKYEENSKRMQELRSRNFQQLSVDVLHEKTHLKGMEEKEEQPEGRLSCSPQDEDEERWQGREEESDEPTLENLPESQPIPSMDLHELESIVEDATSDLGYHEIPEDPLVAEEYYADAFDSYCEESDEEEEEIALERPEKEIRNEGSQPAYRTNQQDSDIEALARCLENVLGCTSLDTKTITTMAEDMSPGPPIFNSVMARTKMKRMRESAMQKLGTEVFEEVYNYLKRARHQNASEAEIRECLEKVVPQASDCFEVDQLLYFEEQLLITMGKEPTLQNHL

Structure (SMILES) | observed | method | tested at | remaining binding [%]
COc1ccnn2ncc(-c3ccnc(N(C)C)n3)c12 | binding | – | 1 µM | 100
COc1ccc2c(c1)O[C@@H](c1ccc(OC)c(OC)c1)C[C@H]2NC(=O)C1(c2ccc3c(c2)OC(F)(F)O3)CC1 | cell-free assay | competition with immobilised ligand | 1 µM | 83
CC1CCCN1c1nccc(-c2cnn3ncccc23)n1 (stereo not drawn) | binding | – | 1 µM | 100
Cn1nc(C(F)(F)F)cc1-c1cnc(N2CCc3cc(S(=O)(=O)Nc4c(F)cc(Cl)cc4F)cc(N4CCCC4=O)c32)nc1 | cell-free assay | competition with immobilised ligand | 1 µM | 78
C[C@@H]1CCN(c2nccc(-c3cnn4ncccc34)n2)C1 | binding | – | 1 µM | 90
O=C(c1ccc(Nc2ncc(Cl)c(-c3ccc(Cl)s3)n2)cc1)N1CCC(N2CCCC2)CC1 | binding | competition with immobilised ligand | 1 µM | 100
N[C@H]1CCN(c2nccc(-c3cnn4ncccc34)n2)C1 | binding | – | 1 µM | 71
COc1ncc2cc3ccccc3nc2c1C#N | cell-free assay | competition with immobilised ligand | 5 µM | 60
O=C(c1ccc(Nc2nccc(-c3cc4ccccc4s3)n2)cc1)N1CCC(N2CCCC2)CC1 | binding | competition with immobilised ligand | 1 µM | 78
Nc1ncc2c(n1)-c1c([nH]c3ccc(C#CC4CC4)cc13)CCCC2 | binding | competition with immobilised ligand | 1 µM | 84
CN(C)c1nccc(-c2cnn3ncccc23)n1 | binding | – | 1 µM | 100
O=C(NCCCN1CCOCC1)c1ccc(Nc2ncc(Cl)c(-c3ccc(Cl)s3)n2)cc1 | binding | competition with immobilised ligand | 1 µM | 88
CC(=O)C1=C(C)N(c2cccc(C(F)(F)F)c2)C(=O)N[C@@H]1c1ccc(C#N)nc1 | cell-free assay | competition with immobilised ligand | 1 µM | 100
CCN1CCN(Cc2ccc(C(=O)Nc3ccc(C)c(Oc4ccc5c(c4)CC(=O)N5)c3)cc2C(F)(F)F)CC1 | binding | competition with immobilised ligand | 1 µM | 100
O=C(NCC1CCOCC1)c1n[nH]cc1NC(=O)c1c(F)cccc1F | binding | competition with immobilised ligand | 1 µM | 91
CNCc1ccccc1-c1csc([C@H](C)Nc2nc(C)nc3cc(OC)c(OC)cc23)c1 | cell-free assay | competition with immobilised ligand | 1 µM | 100
COc1cnc(Nc2cccc(S(N)(=O)=O)c2)nc1N1CCN(c2ccccc2)C(=O)C1 | binding | competition with immobilised ligand | 1 µM | 90
O=C(NCCCC1CCCCC1)c1ccc(CNC(=O)c2cnn(-c3ccccc3)c2C(F)(F)F)cc1 | cell-free assay | competition with immobilised ligand | 0.1 µM | 100
CN(C)c1nccc(-c2cnc3ncccn23)n1 | binding | – | 1 µM | 81
c1cncc(-c2cccc(Nc3nccc(NC4CCCCC4)n3)c2)c1 | binding | competition with immobilised ligand | 10 µM | 100
Cc1cc(C)c(-n2ccn3nc(-c4cccnc4)cc23)cc1NC(=O)c1cc(C#N)cc(S(F)(F)(F)(F)F)c1 | cell-free assay | competition with immobilised ligand | 0.1 µM | 86.1
